Data: ChEMBL document CHEMBL2062453, “Lead optimization through VLAK protocol: new annelated pyrrolo-pyrimidine derivatives as antitumor agents” (2012)

Key:
Format in all cases: functional
[1] = test system: HL-60(TB); test: Cytotoxicity against human HL-60(TB) cells after 48 hrs by SRB assay; conditions: HL-60, 48 h; for CC50: read-out: pLC50 (the source's name) (converted); for TGI: read-out: pTGI (converted)
How it was run: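 NCI 60-line five-dose screen. Cells are grown in RPMI 1640 with 5% FBS and 2 mM glutamine, plated at 5000–40,000 cells/well, and preincubated 24 h at 37 °C in 5% CO2. Compound is dissolved in DMSO and given at five concentrations (10-fold or ½-log dilutions) for 48 h. Cells are TCA-fixed (HL-60(TB), suspension: 16% final; HOP92, adherent: 10% final), SRB-stained and read at 515 nm. GI50 comes from [(Ti−Tz)/(C−Tz)]×100 = 50.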

[2] = test system: MCF7; test: Cytotoxicity against human MCF7 cells assessed as cell growth at 10 uM after 48 hrs by SRB assay relative to control; conditions: MCF7, 48 h, read-out: Activity
How it was run: (§1)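 NCI primary screen of about 60 human tumour lines. Cells inoculated and preincubated, then a single test concentration added and cultures incubated 48 h. Result given as percent growth (G%) of treated versus untreated control cells.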

[3] = test system: UACC-257; test: Cytotoxicity against human UACC257 cells assessed as cell growth at 10 uM after 48 hrs by SRB assay relative to control; conditions: UACC-257, 48 h, read-out: Activity
How it was run: (§2)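 NCI single-dose primary screen across about 60 human tumour lines. Each line was inoculated and preincubated on microtiter plates, then exposed to one concentration of agent for 48 h. Growth is reported as percent growth (G%) of treated cells versus untreated control cells.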

[4] = test system: HT-29; test: Cytotoxicity against human HT-29 cells assessed as cell growth at 10 uM after 48 hrs by SRB assay relative to control; conditions: HT-29, 48 h, read-out: Activity; how it was run: as §1
[5] = test system: RPMI-8226; test: Cytotoxicity against human RPMI8226 cells assessed as cell growth at 10 uM after 48 hrs by SRB assay relative to control; conditions: RPMI-8226, 48 h, read-out: Activity
[6] = test system: NCI-H522; test: Cytotoxicity against human NCI-H522 cells assessed as cell growth at 10 uM after 48 hrs by SRB assay relative to control; conditions: NCI-H522, 48 h, read-out: Activity
[7] = test system: A498; test: Cytotoxicity against human A498 cells assessed as cell growth at 10 uM after 48 hrs by SRB assay relative to control; conditions: A498, 48 h, read-out: Activity; how it was run: as §1
[8] = test system: CAKI-1; test: Cytotoxicity against human Caki1 cells assessed as cell growth at 10 uM after 48 hrs by SRB assay relative to control; conditions: CAKI-1, 48 h, read-out: Activity; how it was run: as §1
[9] = test system: IGROV-1; test: Cytotoxicity against human IGROV1 cells assessed as cell growth at 10 uM after 48 hrs by SRB assay relative to control; conditions: IGROV-1, 48 h, read-out: Activity; how it was run: as §1
[10] = test system: DU-145; test: Cytotoxicity against human DU145 cells assessed as cell growth at 10 uM after 48 hrs by SRB assay relative to control; conditions: DU-145, 48 h, read-out: Activity; how it was run: as §1
[11] = test system: MOLT-4; test: Cytotoxicity against human MOLT4 cells assessed as cell growth at 10 uM after 48 hrs by SRB assay relative to control; conditions: MOLT-4, 48 h, read-out: Activity
[12] = test system: HCT-15; test: Cytotoxicity against human HCT15 cells assessed as cell growth at 10 uM after 48 hrs by SRB assay relative to control; conditions: HCT-15, 48 h, read-out: Activity; how it was run: as §1
[13] = test system: KM12; test: Cytotoxicity against human KM12 cells assessed as cell growth at 10 uM after 48 hrs by SRB assay relative to control; conditions: KM12, 48 h, read-out: Activity; how it was run: as §1
[14] = test system: OVCAR-3; test: Cytotoxicity against human OVCAR3 cells assessed as cell growth at 10 uM after 48 hrs by SRB assay relative to control; conditions: OVCAR-3, 48 h, read-out: Activity
[15] = test system: SW-620; test: Cytotoxicity against human SW620 cells assessed as cell growth at 10 uM after 48 hrs by SRB assay relative to control; conditions: SW-620, 48 h, read-out: Activity; how it was run: as §2
[16] = test system: SK-MEL-5; test: Cytotoxicity against human SK-MEL-5 cells assessed as cell growth at 10 uM after 48 hrs by SRB assay relative to control; conditions: SK-MEL-5, 48 h, read-out: Activity
[17] = test system: HOP-92; test: Cytotoxicity against human HOP92 cells assessed as cell growth at 10 uM after 48 hrs by SRB assay relative to control; conditions: HOP-92, 48 h, read-out: Activity; how it was run: as §1
[18] = test system: T47D; test: Cytotoxicity against human T47D cells assessed as cell growth at 10 uM after 48 hrs by SRB assay relative to control; conditions: read-out: Activity; how it was run: as §2
[19] = test system: Malme-3M; test: Cytotoxicity against human MALME-3M cells assessed as cell growth at 10 uM after 48 hrs by SRB assay relative to control; conditions: read-out: Activity; how it was run: as §1
[20] = test system: NCI-H226; test: Cytotoxicity against human NCI-H226 cells assessed as cell growth at 10 uM after 48 hrs by SRB assay relative to control; conditions: NCI-H226, 48 h, read-out: Activity
[21] = test system: SK-OV-3; test: Cytotoxicity against human SKOV3 cells assessed as cell growth at 10 uM after 48 hrs by SRB assay relative to control; conditions: SK-OV-3, 48 h, read-out: Activity
[22] = test system: HOP-62; test: Cytotoxicity against human HOP62 cells assessed as cell growth at 10 uM after 48 hrs by SRB assay relative to control; conditions: HOP-62, 48 h, read-out: Activity; how it was run: as §1
[23] = test system: U-251; test: Cytotoxicity against human U251 cells assessed as cell growth at 10 uM after 48 hrs by SRB assay relative to control; conditions: U-251, 48 h, read-out: Activity; how it was run: as §2
[24] = test system: EKVX; test: Cytotoxicity against human EKVX cells assessed as cell growth at 10 uM after 48 hrs by SRB assay relative to control; conditions: read-out: Activity; how it was run: as §1
[25] = test system: NCI-H322M; test: Cytotoxicity against human NCI-H322M cells assessed as cell growth at 10 uM after 48 hrs by SRB assay relative to control; conditions: read-out: Activity
[26] = test system: HCT-116; test: Cytotoxicity against human HCT116 cells assessed as cell growth at 10 uM after 48 hrs by SRB assay relative to control; conditions: HCT-116, 48 h, read-out: Activity; how it was run: as §1
[27] = test system: Hs-578T; test: Cytotoxicity against human Hs578T cells assessed as cell growth at 10 uM after 48 hrs by SRB assay relative to control; conditions: read-out: Activity; how it was run: as §1
[28] = test system: NCI-H460; test: Cytotoxicity against human NCI-H460 cells assessed as cell growth at 10 uM after 48 hrs by SRB assay relative to control; conditions: NCI-H460, 48 h, read-out: Activity

SMILES | GI50 [1] [µM] | CC50 [1] [µM] | TGI [1] [µM] | growth at 10 µM [2] [%] | growth at 10 µM [3] [%] | growth at 10 µM [4] [%] | growth at 10 µM [5] [%] | growth at 10 µM [6] [%] | growth at 10 µM [7] [%] | growth at 10 µM [8] [%] | growth at 10 µM [9] [%] | growth at 10 µM [10] [%] | growth at 10 µM [11] [%] | growth at 10 µM [12] [%] | growth at 10 µM [13] [%] | growth at 10 µM [14] [%] | growth at 10 µM [15] [%] | growth at 10 µM [16] [%] | growth at 10 µM [18] [%] | growth at 10 µM [19] [%] | further results
CSC1=Nc2c(c(C)c(-c3ccccc3)n2CCCCl)C2=NC(=O)CN12 | 3.39 | > 100 | > 100 | 36 | 84 | 23 | 51 | 56 | 47 | 58 | 48 | 95 | 51 | 65 | 26 | 85 | 44 | 51 | 72 | 83 | growth at 10 µM [17]: 65%; growth at 10 µM [20]: 79%; growth at 10 µM [21]: 88%; growth at 10 µM [22]: 64%; growth at 10 µM [23]: 52%; growth at 10 µM [24]: 54%; growth at 10 µM [25]: 82%; growth at 10 µM [26]: 27%; growth at 10 µM [27]: 85%
CSC1=Nc2c(c(C)c(-c3ccccc3)n2CCCN2CCCCC2)C2=NC(=O)CC(C)N12 (stereo not drawn) | 1.82 | 8.32 | 3.89 | 14 | 41 | 21 | -51 | 36 | 81 | 67 | 23 | 48 | 68 | 81 | 2 | 24 | 62 | 10 | -2 | 57 | growth at 10 µM [28]: 38%; growth at 10 µM [20]: 69%; growth at 10 µM [21]: 27%; growth at 10 µM [22]: 82%; growth at 10 µM [23]: 12%; growth at 10 µM [24]: 42%; growth at 10 µM [25]: 62%; growth at 10 µM [26]: 43%; growth at 10 µM [27]: 11%
